Data reported in paper PMC6959537 (Bioorganic & medicinal chemistry, 2015).
Entries after “also recorded” stand apart in the source; their conditions may differ. Where two headings read alike, the source gives them in different places.

Columns and labels:
human TRPV1 = human TRPV1 (Homo sapiens, UniProt Q8NER1); experiment: hTRPV1 antagonism, inhibition of activation by capsaicin; type: cell-based
[1] = system: capsaicin-induced hypothermia; experiment: Inhibition of capsaicin-induced hypothermia after oral administration; design: species or system mouse; details: in vivo
body temperature = experiment: Body temperature study; type: in vivo, mouse; details: at the given doses, oral
[2] = system: CCI-induced cold allodynia; experiment: CCI-induced cold allodynia; type: in vivo; details: mouse, Bennett model, oral, 10 mg/kg
Method in brief: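 Mice with chronic constriction injury (Bennett model) received test compound orally. Cold allodynia was then scored and expressed as % maximal possible effect. Groups were n = 10, reported as mean ± SEM, and compared with vehicle (p < 0.05).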

[3] = capsaicin 100 nM, FLIPR, hTRPV1 expressed in CHO cells

Sequence of human TRPV1 (Q8NER1 whole entry): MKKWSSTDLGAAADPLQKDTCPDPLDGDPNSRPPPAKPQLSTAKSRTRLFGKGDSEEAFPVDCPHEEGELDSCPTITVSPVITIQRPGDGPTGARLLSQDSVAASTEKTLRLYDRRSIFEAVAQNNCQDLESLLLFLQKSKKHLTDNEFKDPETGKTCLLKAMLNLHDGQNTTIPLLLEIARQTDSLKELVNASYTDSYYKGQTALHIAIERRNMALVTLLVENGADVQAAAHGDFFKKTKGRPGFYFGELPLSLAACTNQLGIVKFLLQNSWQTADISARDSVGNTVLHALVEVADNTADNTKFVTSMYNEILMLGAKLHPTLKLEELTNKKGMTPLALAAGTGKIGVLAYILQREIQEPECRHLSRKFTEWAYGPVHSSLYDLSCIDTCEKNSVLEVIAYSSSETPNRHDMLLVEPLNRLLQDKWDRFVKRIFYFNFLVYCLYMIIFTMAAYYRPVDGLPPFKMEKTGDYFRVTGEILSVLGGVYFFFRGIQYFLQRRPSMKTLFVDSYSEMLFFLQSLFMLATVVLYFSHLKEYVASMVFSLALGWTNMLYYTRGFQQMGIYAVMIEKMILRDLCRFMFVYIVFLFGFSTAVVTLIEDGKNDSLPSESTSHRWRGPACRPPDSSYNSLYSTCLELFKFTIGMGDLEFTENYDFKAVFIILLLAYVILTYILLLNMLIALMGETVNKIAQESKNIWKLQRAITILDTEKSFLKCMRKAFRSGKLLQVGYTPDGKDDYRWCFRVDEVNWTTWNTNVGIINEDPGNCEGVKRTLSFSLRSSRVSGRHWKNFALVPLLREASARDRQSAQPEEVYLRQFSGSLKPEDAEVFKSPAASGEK

In the case of “2-(2-Fluoro-4-(methylsulfonamido)phenyl)-N-(2-(4-(4-fluorobenzyl)piperidin-1-yl)-4-(trifluoromethyl)benzyl)propanamide [Compound 20]”, the Ki (human TRPV1; read-out: Ki (CAP), capsaicin 100 nM, FLIPR, hTRPV1 expressed in CHO cells) is reported as 0.4 nM.
In the case of “2-(3-Fluoro-4-(methylsulfonamido)phenyl)-N-(2-cyclopentylthio-4-(trifluoromethyl)-benzyl)propanamide [Compound 49]”, the “hTRPV1 antagonism in words” value (human TRPV1; [3]) is reported as “moderate antagonism”.
In the case of `CC(C(=O)NCc1ccc(C(F)(F)F)cc1N1CCOCC1)c1ccc(NS(C)(=O)=O)c(F)c1` (centres unmarked) [Compound 27, 2-(3-Fluoro-4-methanesulfonylamino-phenyl)-N-(2-morpholin-4-yl-4-trifluoromethyl-benzyl)-propionamide], the “fold less potent than the corresponding piperidine surrogate (10)” value (human TRPV1; capsaicin antagonism, versus compound 10) is reported as “ca. 4 fold”.
In the case of `CCCCCCOc1cc(C(F)(F)F)ccc1CNC(=O)C(C)c1ccc(NS(C)(=O)=O)c(F)c1` (centres unmarked) [Compound 31, 2-(3-Fluoro-4-(methylsulfonamido)phenyl)-N-(2-(hexyloxy)-4(trifluoromethyl)benzyl)propanamide], the Ki (human TRPV1) is reported as 0.7 to 0.8 nM.
`CC(C(=O)NCc1ccc(C(F)(F)F)cc1SCCCO)c1ccc(NS(C)(=O)=O)c(F)c1` (centres unmarked) [Compound 42, 2-(3-Fluoro-4-(methylsulfonamido)phenyl)-N-(2-((3-hydroxypropyl)thio)-4-(trifluoro-methyl)benzyl)propanamide] was tested, and the “hTRPV1 antagonism in words” value (human TRPV1; [3]) was “loss of activity”.
In the case of `CC(C(=O)NCc1ccc(C(F)(F)F)cc1SC1CCCC1)c1ccc(NS(C)(=O)=O)c(F)c1` (centres unmarked) [Compound 43, 2-(3-Fluoro-4-(methylsulfonamido)phenyl)-N-(2-cyclopentylthio-4-(trifluoromethyl)-benzyl)propanamide], the “Effect on capsaicin-induced hypothermia in words” value [1] is reported as “blocked capsaicin-induced hypothermia” and the “Hyperthermia / body temperature effect of compound alone” value (body temperature) is reported as “without hyperthermia; also recorded: did not show any hyperthermia; also recorded: thermoneutral”.
In the case of `C[C@H](C(=O)NCc1ccc(C(F)(F)F)cc1SC1CCCCC1)c1ccc(NS(C)(=O)=O)c(F)c1` [Compound 44S], the “Effect on capsaicin-induced hypothermia in words” value [1] is reported as “blocked capsaicin-induced hypothermia”, the “Hyperthermia / body temperature effect of compound alone” value (body temperature) is reported as “without hyperthermia; also recorded: did not show any hyperthermia; also recorded: thermoneutral” and the “max antiallodynic efficacy in cold allodynia, MPE” value [2] is reported as 57 % MPE.
In the case of `CC(C(=O)NCc1ccc(C(F)(F)F)cc1F)c1ccc(NS(C)(=O)=O)c(F)c1` (centres unmarked) [Compound 50, 2-(3-Fluoro-4-methanesulfonylamino-phenyl)-N-(2-fluoro-4-trlfluoromethyl-benzyl)-propioamide], the “hTRPV1 antagonism in words” value (human TRPV1; [3]) is reported as “weak antagonists”.
With `CC(C(=O)NCc1ccc(C(F)(F)F)cc1Cl)c1ccc(NS(C)(=O)=O)c(F)c1` (centres unmarked) [Compound 51, 2-(3-Fluoro-4-methanesulfonylamino-phenyl)-N-(2-chloro-4-trifluoromethyl-benzyl)-propionamide] the “hTRPV1 antagonism in words” value (human TRPV1; [3]) was “good antagonism”.
With `CC(C(=O)NCc1ccc(C(F)(F)F)cc1[N+](=O)[O-])c1ccc(NS(C)(=O)=O)c(F)c1` (centres unmarked) [Compound 52, 2-(3-Fluoro-4-methanesulfonylamino-phenyl)-N-(2-nitro-4-trifluoromethyl-benzyl)-propionamide] the “hTRPV1 antagonism in words” value (human TRPV1; [3]) was “weak antagonists”.
For `CC(C(=O)NCc1ccc(C(F)(F)F)cc1-c1cccnc1)c1ccc(NS(C)(=O)=O)c(F)c1` (centres unmarked) [Compound 62, 2-(3-Fluoro-4-methanesulfonylamino-phenyl)-N-(2-pyridin-3-yl-4-trifluoromethylbe-nzyl)-propionamide], the “hTRPV1 antagonism in words” value (human TRPV1; [3]) was “weak antagonist”.
